From ChEMBL document CHEMBL1145867, “Muraymycins, novel peptidoglycan biosynthesis inhibitors: synthesis and SAR of their analogues” (2003) come the findings set out here.

Converted amounts (≈) assume the structure as drawn. The source made the active and inactive calls. No cut-off for these calls is given here. Where only a bound is given, the exact number is not on record here.

Assay [1] deals with Staphylococcus aureus. In words: In vitro antimicrobial activity against Staphylococcus aureus GC 1131 at 32 ug/ml soluble peptidoglycan. Type of assay: functional.
The subject of assay [2] is Enterococcus faecalis. In words: In vitro antimicrobial activity against Enterococcus faecalis GC 4555 at 32 ug/ml soluble peptidoglycan. The format is functional.
Assay [3] deals with Staphylococcus aureus. Nature of the assay: In vitro antimicrobial activity against Staphylococcus aureus GC 4536 at 32 ug/ml soluble peptidoglycan. The format is functional.
The subject of assay [4] is Enterococcus faecalis. In words: In vitro antimicrobial activity against Enterococcus faecalis GC 842 at 32 ug/ml soluble peptidoglycan. The format is functional.
Assay [5] relates to Bacteria. Nature of the assay: In vitro antimicrobial activity against gram-negative organisms (10).
Assay [6] has as its system Staphylococcus sp. Nature of the assay: In vitro antimicrobial activity against CNS GC 4547 at 32 ug/ml soluble peptidoglycan. Type of assay: functional.
Assay [7] has as its system Enterococcus faecalis. Nature of the assay: In vitro antimicrobial activity against Enterococcus faecalis GC 2242 at 32 ug/ml soluble peptidoglycan. The format is functional.
Assay [8] concerns Staphylococcus aureus. In words: In vitro antimicrobial activity against Staphylococcus aureus GC 2216 at 32 ug/ml soluble peptidoglycan. Type of assay: functional.
In assay [9] the test system is Candida albicans. Nature of the assay: In vitro antimicrobial activity against Candida albicans […] at 32 ug/ml soluble peptidoglycan. The format is functional.
Assay [10] concerns Staphylococcus sp. Nature of the assay: In vitro antimicrobial activity against CNS GC 4538 at 32 ug/ml soluble peptidoglycan. Type of assay: functional.
Assay [11] has as its system Staphylococcus sp. Nature of the assay: In vitro antimicrobial activity against Coagulase-negative staphylococcus GC 4538 at 32 ug/ml soluble peptidoglycan. The format is functional.
Assay [12] in a line: The inhibitory activity of compound against MraY or MurG at 100 ug/mL; Inhibit.
Assay [13] is described as follows: The inhibitory activity of compound against MraY or MurG at 6.25 ug/mL; No inhibition.
Assay [14] can be described thus: The inhibitory activity of compound against MraY or MurG at 12.5 ug/mL; No inhibition.
Assay [15] in a line: The inhibitory activity of compound against MraY or MurG at 25 ug/mL; No inhibition.
A short description of assay [16]: The inhibitory activity of compound against MraY or MurG at 50 ug/mL; No inhibition.
Assay [17] is described as follows: The inhibitory activity of compound against MraY or MurG at 25 ug/mL; Inhibit.
Assay [18] in a line: The inhibitory activity of compound against MraY or MurG at 50 ug/mL; Inhibit.
Assay [19] is described as follows: The inhibitory activity of compound against MraY or MurG at 6.25 ug/mL; Inhibit.
Assay [20] in a line: The inhibitory activity of compound against MraY or MurG at 12.5 ug/mL; Inhibit.
In assay [21] the test system is Staphylococcus sp. In words: In vitro antimicrobial activity against CNS GC 4547. The format is functional. The essentials: (§1)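 Broth microdilution per NCCLS guidance. Serial dilutions of each agent in microtiter plates are inoculated with each organism to 10⁵ CFU/mL and incubated 18–22 h at 35 C in ambient air. MIC is the lowest concentration giving complete growth inhibition, judged by the unaided eye.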

Assay [22] relates to Staphylococcus aureus. Nature of the assay: In vitro antimicrobial activity against Staphylococcu aureus GC 1131. Type of assay: functional. In outline:
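Broth dilution per NCCLS recommendations. Serial dilutions in microtiter plates inoculated to 10⁵ CFU/mL, then incubated 18–22 h at 35 C in ambient air. MIC taken as the lowest concentration giving complete growth inhibition by unaided eye.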

In assay [23] the test system is Escherichia coli. Nature of the assay: In vitro antimicrobial activity against Escherichia coli GC 3226. Type of assay: functional. In outline:
as §1

The subject of assay [24] is Escherichia coli. Nature of the assay: In vitro antimicrobial activity against Escherichia coli GC 4560. Type of assay: functional. In outline:
as §1

Assay [25] concerns Bacteria. Nature of the assay: In vitro antimicrobial activity against gram-negative organisms (10). Type of assay: functional. The essentials:
as §1

Assay [26] concerns Candida albicans. In words: In vitro antimicrobial activity against Candida albicans GC 3066. The format is functional. The essentials:
as §1

In assay [27] the test system is Pseudomonas aeruginosa. In words: In vitro antimicrobial activity against Pseudomonas aeruginosa GC 4532. Type of assay: functional. In outline: as §1
Assay [28] relates to Staphylococcus sp. Nature of the assay: In vitro antimicrobial activity against CNS GC 4538. Type of assay: functional. The essentials: as §1
The subject of assay [29] is Staphylococcus aureus. Nature of the assay: In vitro antimicrobial activity against Staphylococcu aureus GC 2216. Type of assay: functional. In outline:
as §1

Assay [30] concerns Klebsiella pneumoniae. Nature of the assay: In vitro antimicrobial activity against Klebsiella pneumoniae GC 4534. The format is functional. In outline:
as §1

The subject of assay [31] is Enterobacter cloacae. Nature of the assay: In vitro antimicrobial activity against Enterobacter cloacae GC 3783. The format is functional. The essentials: as §1
For assay [32], the system named is Staphylococcus sp. Nature of the assay: In vitro antimicrobial activity against Staphylococci. Type of assay: functional, staphyl ococcus species. In outline:
as §1

Assay [33] in a line: The inhibitory activity of compound against MraY or MurG at 12.5 ug/mL; No Inhibition.
Assay [34] deals with Enterococcus faecalis. In words: In vitro antimicrobial activity against Enterococcus faecalis GC 2242. Type of assay: functional. In outline:
as §1

Assay [35] deals with Escherichia coli. In words: In vitro antimicrobial activity against Escherichia coli GC 2214. The format is functional. The essentials: as §1
The subject of assay [36] is Morganella morganii. Nature of the assay: In vitro antimicrobial activity against Morganella morganii GC 4531. Type of assay: functional. The essentials: as §1
The test system of assay [37] is Enterococcus faecalis. In words: In vitro antimicrobial activity against Enterococcus faecalis GC 4555. Type of assay: functional. In outline:
as §1

Assay [38] in a line: The inhibitory activity of compound against MraY or MurG at 25 ug/mL; No Inhibition.
The test system of assay [39] is Staphylococcus aureus. Nature of the assay: In vitro antimicrobial activity against Staphylococcu aureus GC 4536. Type of assay: functional. In outline: as §1
Assay [40] deals with Enterococcus faecalis. In words: In vitro antimicrobial activity against Enterococcus faecalis GC 842. Type of assay: functional. In outline: as §1
Assay [41] relates to Enterococcus sp. In words: In vitro antimicrobial activity against Enterococci. Type of assay: functional. In outline:
as §1

Assay [42] deals with Serratia marcescens. Nature of the assay: In vitro antimicrobial activity against Serratia marcescens GC 4077. Type of assay: functional. In outline:
as §1

The nature of assay [43]: The inhibitory activity of compound against MraY or MurG at 6.25 ug/mL; No Inhibition.
The subject of assay [44] is Pseudomonas aeruginosa. In words: In vitro antimicrobial activity against Pseudomonas aeruginosa GC 2214. The format is functional. In outline:
as §1

The subject of assay [45] is Escherichia coli. Nature of the assay: In vitro antimicrobial activity against Escherichia coli GC 4559. The format is functional. The essentials: as §1

As to `COc1ccc(Cn2c(=O)ccn([C@@H]3OC([C@H](O)[C@H](NCCCNC(=O)[C@H](NC(=O)OCc4ccccc4)C(C)O)C(=O)OC(C)(C)C)[C@@H](O[Si](C)(C)C(C)(C)C)[C@H]3O[Si](C)(C)C(C)(C)C)c2=O)cc1` (stereo not given in full), the minimal inhibitory concentration (MIC) in assay [1] was above 128 µg/mL; in [2] it was above 128 µg/mL; in assay [3], above 128 µg/mL; in [4], 128 µg/mL (≈ 126 µM); in [5], above 128 µg/mL; in [6], above 128 µg/mL. The MIC was above 128 µg/mL in assay [7]; above 128 µg/mL in [8]; 128 µg/mL (≈ 126 µM) in assay [9]; above 128 µg/mL in [10]; above 128 µg/mL in assay [11].
`COc1ccc(Cn2c(=O)ccn([C@@H]3OC([C@H](O)[C@H](NCCCNC(=O)[C@H](N)C(C)O)C(=O)OC(C)(C)C)[C@@H](O[Si](C)(C)C(C)(C)C)[C@H]3O[Si](C)(C)C(C)(C)C)c2=O)cc1` (stereo not given in full): the MIC in [1] is 8 µg/mL (≈ 9.09 µM); in assay [2], 4 µg/mL (≈ 4.54 µM); in [3], 4 µg/mL (≈ 4.54 µM); in [4], 4 µg/mL (≈ 4.54 µM); in [5], above 128 µg/mL; in assay [6], 8 µg/mL (≈ 9.09 µM). The MIC in [7] is 8 µg/mL (≈ 9.09 µM); in assay [8] it was 4 µg/mL (≈ 4.54 µM); in assay [9] it was above 128 µg/mL; in [10] it was 4 µg/mL (≈ 4.54 µM); in assay [11] it was 4 µg/mL (≈ 4.54 µM). In addition, the Inhibitory activity entry in assay [12] is on record as “Inhibit”. The Inhibitory activity result in assay [13], in [14], in assay [15] and in assay [16] was “inactive” each time.
`COC1C(O)[C@@H](OC(C(NCCCNC(=O)[C@H](NC(=O)[C@@H](NC(=O)N[C@H](C(=O)O)C(C)C)C2CCN=C(N)N2)C(O)C(C)C)C(=O)O)[C@H]2O[C@@H](n3ccc(=O)[nH]c3=O)[C@H](O)[C@@H]2O)O[C@H]1CN` (stereo not given in full): the Inhibitory activity entry in [12], in assay [17], in [18], in [19] and in assay [20] was “Inhibit” throughout.
For the compound `COc1ccc(Cn2c(=O)ccn([C@@H]3OC([C@H](O)[C@H](NCCCNC(=O)[C@H](N)CCCCNC(=O)OCc4ccccc4)C(=O)OC(C)(C)C)[C@@H](O[Si](C)(C)C(C)(C)C)[C@H]3O[Si](C)(C)C(C)(C)C)c2=O)cc1` (stereo not given in full), the minimal inhibitory concentration (MIC) in [21] is 16 µg/mL (≈ 15.4 µM); in assay [22], 4 µg/mL (≈ 3.84 µM); in [23] it was 128 µg/mL (≈ 123 µM); in assay [24], 8 µg/mL (≈ 7.68 µM); in [25] it was 128 µg/mL (≈ 123 µM); in assay [26] it was above 128 µg/mL. Further, the MIC in [27] was above 128 µg/mL; in [28] it was 8 µg/mL (≈ 7.68 µM); in [28] (Staphylococcus sp., read-out: MIC) it was 8 µg/mL (≈ 7.68 µM); in assay [29], 8 µg/mL (≈ 7.68 µM); in [30], above 128 µg/mL; in [31] it was above 128 µg/mL. In addition, the minimal inhibitory concentration (MIC) in assay [32] is 4 µg/mL (≈ 3.84 µM); in assay [34], 8 µg/mL (≈ 7.68 µM); in [35], 128 µg/mL (≈ 123 µM); in [36], 128 µg/mL (≈ 123 µM); in assay [37], 8 µg/mL (≈ 7.68 µM); in [39], 8 µg/mL (≈ 7.68 µM). Also, the minimal inhibitory concentration (MIC) in assay [40] is 8 µg/mL (≈ 7.68 µM); in assay [41], 8 µg/mL (≈ 7.68 µM); in [42], 128 µg/mL (≈ 123 µM); in assay [44], above 128 µg/mL; in [45] it was above 128 µg/mL. Further, the Inhibitory activity result in [12] and in [18] was “Inhibit” in each case. In addition, the Inhibitory activity result in [33], in assay [38] and in assay [43] was “inactive” throughout.

For orientation: MIC means the lowest concentration that inhibits growth of the organism.
